For assay [1], the target named is T1, Macrophage migration inhibitory factor (Homo sapiens) (UniProt P14174).
T1 sequence (whole entry): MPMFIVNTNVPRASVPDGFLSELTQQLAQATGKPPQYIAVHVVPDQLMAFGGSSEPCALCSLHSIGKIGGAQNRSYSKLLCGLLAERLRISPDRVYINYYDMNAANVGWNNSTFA
Briefly: Inhibitory activity against macrophage migration inhibitory factor tautomerase (MIF) at a concentration of 0.5 mM. An outline of the steps:
(§1)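 Recombinant human MIF expressed in E. coli. The substrate is L-dopachrome methyl ester, generated by oxidizing 10 mM precursor stocks in 10 mM sodium phosphate, pH 6.0, with sodium periodate for 10 min, then quenching with methionine. Final substrate is 0.5 mM, with test compound at the stated concentration. The reaction starts on adding MIF from a 20 mg/mL stock. Percent inhibition is taken from the absorbance decrease at 475 nm over 1 min.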

The target of assay [2] is T1, Macrophage migration inhibitory factor (Homo sapiens). The assay is described as follows: Inhibitory activity against macrophage migration inhibitory factor tautomerase (MIF) at a concentration of 0.125 mM. An outline of the steps: as §1
For assay [3] the target is unchanged. The assay is described as follows: Inhibitory activity against macrophage migration inhibitory factor tautomerase (MIF) at a concentration of 0.25 mM. An outline of the steps: as §1
The target is the same in assay [4]. Briefly: Inhibitory activity against macrophage migration inhibitory factor tautomerase (MIF) at a concentration of 0.06 mM. An outline of the steps: as §1
Assay [5] has the same target. Briefly: Inhibitory activity against macrophage migration inhibitory factor tautomerase (MIF) at a concentration of 0.02 mM. In short, it runs like this:
as §1

Data on 9 compounds can be found in ChEMBL document CHEMBL1131879, “Inhibition of macrophage migration inhibitory factor (MIF) tautomerase activity by dopachrome analogs” (Bioorg Med Chem Lett, 1999).

By inhibition is commonly meant the relative decrease from the control value, in per cent.

`CCCC(C(N)=O)C1=CC(O)C(O)=CC1` (stereo not drawn) displayed an inhibition in assay [1] of 0%.

`COC(=O)C1(C)CC2=CC(=O)C(O)=CC2=N1` (racemic) yielded an inhibition in assay [1] of 34%.

Take `O=C1C=C2C(=NC(C(=O)O)C2O)C=C1O` (stereo not drawn): the inhibition in assay [1] was found to be 100%; in assay [2] it was 41%; in assay [3], 98%; in assay [4], 9%.

Consider `C[N+]1=C2C=C(O)C(=O)C=C2C(O)C1` (stereo not drawn), for which the inhibition amounted to 98% in assay [1], 21% in assay [5], 54% in assay [2] and 79% in assay [3].

For `CCOC(=O)/C=C/C1=CC(O)C(O)=CC1` (stereo not drawn), the inhibition in assay [1] is 0%.

In assay [1], `CC1(C(=O)O)CC2=CC(=O)C(O)=CC2=N1` (racemic) showed an inhibition of 35%.

On to `CC1N=C2C=C(O)C(=O)C=C2C1O` (stereo not drawn), for which the inhibition amounted to 92% in assay [1], 54% in assay [2], 88% in assay [3] and 22% in assay [4].

`COC(=O)[C@]1(C)CC2=CC(=O)C(O)=CC2=N1`: the inhibition in assay [1] is 45%.

On to `C[C@@]1(C(=O)O)CC2=CC(=O)C(O)=CC2=N1`, for which, in assay [1], the inhibition was found to be 29%.
